This is an account of results in PubChem BioAssay.

Experiment [1] is described as follows: reducers of endogenous Her2 protein level, primary screen, SKBR3 breast tumor cells, AlphaScreen, ATP viability (AID 461;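 active means Her2 level under about 52% in both replicate screens, with viability over 70% of control, limit read from the data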;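 on Her2 level: lower value means less Her2 protein in the cells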;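 on viability: percent of carrier control wells set as 100% viability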). To be noted: 18-24 h, measured here: SKBR3 viability, ATP luminescence, at 10 µM. In general terms: In Alpha technology, singlet oxygen from a donor bead excites a nearby acceptor bead.
The target of experiment [2] is Receptor tyrosine-protein kinase erbB-2 (Homo sapiens) (UniProt P04626). The description is as above. To be noted: 18-24 h, at 10 µM, stronger effect = lower value.
Experiment [3] in a line: SK-BR-3 cell growth inhibitors, pilot screen, 24 h, human (AID 572;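 active means viability at or below 10% of carrier control in both of two separate runs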;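 further: compound exposure lasted between 18 and 24 h rather than exactly 24 h; 100% = carrier-treated control wells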). To be noted: SK-BR-3 viability, CellTiter-Glo luminescence, at 10 µM, stronger effect = lower value.
A short description of experiment [4]: HUVEC growth inhibition – cell-based, human, primary screen (AID 575;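 active means viability at or below 30% in both replicate assays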;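 further: 100% = median of untreated cell wells with 0.1% DMSO on each plate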). To be noted: HUVEC proliferation, CellTiter-Glo luminescence, 72 h; at 10 µM; stronger effect = lower value. An outline of the steps: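 System: primary human umbilical vein endothelial cells; Quantity: 1250 endothelial cells in each well; Buffer or medium: supplemented EBM, 2% fetal bovine serum; Doses: one dose, 10 µM final, 0.1% DMSO; Incubation: 72 h compound incubation; Technique: ATP-based CellTiter-Glo luminescent read; Evaluation: percent of median DMSO-control luminescence; Controls: vehicle and MePR control wells.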

Experiment [5] in a line: growth inhibitors of H69AR lung tumor, primary screen, human, duplicate replicates (AID 580).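 Further: 100% = mean luminescence of untreated wells and 0% = no signal.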 The conditions noted are these: H69AR lung tumor cells viability, ATP luminescence, 72 h; at 10 µM; stronger effect = lower value.
The nature of experiment [6]: reversal of MRP1-mediated doxorubicin resistance, pilot screen, H69AR cells, doxorubicin co-treatment (AID 601;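 active means viability loss from added drug above about 55%, and viability with drug at most 40%, in both replicates, limit read from the data, passing the limit was not always enough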). The conditions noted are these: CellTiter-Glo, 72 h, at 10 µM; for differential viability (reversal): stronger effect = higher value.
Experiment [7] in a line: 384-well plate pilot, post-Golgi transport modulator project, inhibition of yeast transport mutant growth (AID 636; in the data active means inhibition above about 31%). To be noted: absorbance 615 nm, about 18 h, stronger effect = higher value.
Experiment [8] can be described thus: growth suppression of yeast trafficking mutant, preliminary HTS, modulators of trafficking downstream of Golgi apparatus project, 1536-format plate, OD 615 nm (AID 637; in the data active means inhibition above about 30%). To be noted: yeast transport mutant growth, absorbance 615 nm, 18 h; stronger effect = higher value.
Setting [9] is: H69AR cells + 2 uM doxorubicin, measured here: viability with 2 uM doxorubicin, stronger effect = lower value.
Where [10] appears, read: H69AR cells, compound alone cytotoxicity.

Calls of active or inactive are those of the source.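 How the source made its calls, unless noted: active means viability at or under a set limit in both replicates, limit being median viability minus 3 SD (cut at about 48% in these data, passing the limit was not always enough); inconclusive means at or under the limit in just one replicate; inactive means at or above the limit in both replicates.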

Receptor tyrosine-protein kinase erbB-2 (Homo sapiens), sequence (P04626 whole entry, looked up): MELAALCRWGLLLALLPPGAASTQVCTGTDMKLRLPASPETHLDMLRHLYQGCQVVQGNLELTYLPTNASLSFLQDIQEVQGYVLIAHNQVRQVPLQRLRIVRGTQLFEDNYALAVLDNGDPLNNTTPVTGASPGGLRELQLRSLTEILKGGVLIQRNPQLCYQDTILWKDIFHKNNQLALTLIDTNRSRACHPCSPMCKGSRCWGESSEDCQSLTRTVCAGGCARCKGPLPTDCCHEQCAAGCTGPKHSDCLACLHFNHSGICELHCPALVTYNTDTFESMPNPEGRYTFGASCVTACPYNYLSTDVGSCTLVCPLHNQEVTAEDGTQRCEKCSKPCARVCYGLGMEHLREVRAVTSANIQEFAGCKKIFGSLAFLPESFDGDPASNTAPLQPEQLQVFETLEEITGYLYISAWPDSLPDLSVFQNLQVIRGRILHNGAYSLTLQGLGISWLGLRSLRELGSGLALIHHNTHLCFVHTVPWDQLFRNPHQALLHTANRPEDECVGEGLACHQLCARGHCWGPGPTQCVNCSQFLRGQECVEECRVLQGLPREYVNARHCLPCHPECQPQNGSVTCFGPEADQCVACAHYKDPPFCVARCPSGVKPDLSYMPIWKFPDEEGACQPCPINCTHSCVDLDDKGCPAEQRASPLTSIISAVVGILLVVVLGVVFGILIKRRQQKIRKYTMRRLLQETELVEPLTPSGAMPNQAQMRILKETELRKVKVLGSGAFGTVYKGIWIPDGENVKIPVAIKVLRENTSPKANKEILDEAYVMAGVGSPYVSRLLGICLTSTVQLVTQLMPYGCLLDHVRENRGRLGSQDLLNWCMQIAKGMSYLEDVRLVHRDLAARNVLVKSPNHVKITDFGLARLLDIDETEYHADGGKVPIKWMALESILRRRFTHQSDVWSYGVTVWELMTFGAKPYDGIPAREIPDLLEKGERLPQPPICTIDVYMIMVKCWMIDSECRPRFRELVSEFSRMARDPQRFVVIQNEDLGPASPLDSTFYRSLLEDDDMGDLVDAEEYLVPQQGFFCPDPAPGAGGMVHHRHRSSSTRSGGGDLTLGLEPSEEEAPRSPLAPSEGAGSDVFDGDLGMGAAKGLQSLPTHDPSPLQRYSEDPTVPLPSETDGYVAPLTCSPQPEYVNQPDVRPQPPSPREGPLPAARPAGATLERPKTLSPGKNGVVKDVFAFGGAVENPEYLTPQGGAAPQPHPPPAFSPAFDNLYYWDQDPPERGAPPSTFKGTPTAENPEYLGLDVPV

The term viability denotes a read-out of living cells in per cent, often relative to untreated cells. For orientation: inhibition means the change of the read-out against control, counted positive when it falls. For `COc1ccc(CC(=O)NC2CCN(CC(=O)Nc3ccc4c(c3)OCCO4)CC2)cc1OC`, the viability in experiment [1] was 97.5%; in experiment [3], 97.5% (inactive); in experiment [4], 88.2% (inactive); in experiment [5] it was 106% (inactive); in experiment [6] (setting [9]) it was 89.1%; in experiment [6] (setting [10]), 106%. For the same compound, in experiment [2], the Her2 level is 132% (inactive). Moreover, in experiment [6] (H69AR cells + 2 uM doxorubicin), the differential viability (reversal) was 17% (inactive). Besides, the inhibition is -2.37% (inactive) in experiment [7] and -5.33% (inactive) in experiment [8].
For the compound `c1cc(CNc2ccc3c(c2)OCO3)ccn1`, the viability in experiment [1] is 80%; in experiment [3] it was 80% (inactive); in experiment [4], 70.7% (inactive); in experiment [5], 90% (inactive); in experiment [6] (setting [9]), 103%; in experiment [6] (setting [10]), 90%. In addition, the Her2 level in experiment [2] is 92% (inactive). The differential viability (reversal) in experiment [6] (H69AR cells + 2 uM doxorubicin) was -12.5% (inactive). For the same compound, the values for the inhibition in experiment [7] and in experiment [8] were -5.81% (inactive) and -2.13% (inactive), respectively.
For `Cn1c(=O)oc2cc(S(=O)(=O)N3CCC(C(=O)Nc4ccc(OC(F)(F)F)cc4)CC3)ccc21`, the viability in experiment [1] is 137%; in experiment [3], 137% (inactive); in experiment [4], 91.4% (inactive); in experiment [5] it was 33% (active); in experiment [6] (setting [9]), 37.5%; in experiment [6] (setting [10]), 33%. For the same compound, the Her2 level in experiment [2] is 98.5% (inactive). Further, the differential viability (reversal) in experiment [6] (H69AR cells + 2 uM doxorubicin) was -4.57% (inactive). Moreover, the inhibition in experiment [7] is -5.92% (inactive); in experiment [8], 0.18% (inactive).
With `O=S(=O)(Nc1ncccn1)c1ccc(Nc2ncnc3ccccc23)cc1`, the viability was 97.5% in experiment [1]; 97.5% (inactive) in experiment [3]; 81.2% (inactive) in experiment [4]; 95.7% (inactive) in experiment [5]; 94.5% in experiment [6] (setting [9]); 95.7% in experiment [6] (setting [10]). Further, the Her2 level in experiment [2] was 93% (inactive). Further, the differential viability (reversal) in experiment [6] (H69AR cells + 2 uM doxorubicin) is 1.15% (inactive). Moreover, the inhibition in experiment [7] is -7.57% (inactive); in experiment [8], 3.11% (inactive).
For `CC1=C(C(N)=O)C(c2cccnc2)n2nc(SCc3ccccc3Cl)nc2N1` (stereo not given), the viability in experiment [1] is 79%; in experiment [3], 79% (inactive); in experiment [4], 87.6% (inactive); in experiment [5] it was 98.7% (inactive); in experiment [6] (setting [9]), 84%; in experiment [6] (setting [10]), 98.7%. The Her2 level in experiment [2] is 94.5% (inactive). For the same compound, the differential viability (reversal) in experiment [6] (H69AR cells + 2 uM doxorubicin) is 14.7% (inactive). For the same compound, the inhibition in experiment [7] was -9.05% (inactive); in experiment [8], -3.77% (inactive).
With `COc1cc2c(cc1NC(=O)CN1CCN(S(=O)(=O)c3ccc(F)cc3)CC1)oc1ccccc12`, the viability was 93.5% in experiment [1]; 93.5% (inactive) in experiment [3]; 66.4% (inactive) in experiment [4]; 95.7% (inactive) in experiment [5]; 94.4% in experiment [6] (setting [9]); 95.7% in experiment [6] (setting [10]). In experiment [2], the Her2 level is 105% (inactive). For the same compound, in experiment [6] (H69AR cells + 2 uM doxorubicin), the differential viability (reversal) was 1.29% (inactive). Moreover, the results for the inhibition in experiment [7] and in experiment [8] were -2.37% (inactive) and 3.33% (inactive), respectively.
As to `Cc1cc(NC(=O)CSc2nc3ccccc3n2CC(=O)N2CCCCC2)no1`, the viability was 78% in experiment [1]; 78% (inactive) in experiment [3]; 103% (inactive) in experiment [4]; 86.2% (inactive) in experiment [5]; 77.8% in experiment [6] (setting [9]); 86.2% in experiment [6] (setting [10]). Moreover, the Her2 level in experiment [2] is 70% (inactive). In experiment [6] (H69AR cells + 2 uM doxorubicin), the differential viability (reversal) was 8.37% (inactive). Further, the inhibition in experiment [7] was -5.54% (inactive); in experiment [8], 3.61% (inactive).
Turning to `O=C(CCC(=O)N1CCc2ccccc2C1)N1CCN(S(=O)(=O)c2ccccc2)CC1`, the viability in experiment [1] was 82%; in experiment [3], 82% (inactive); in experiment [4], 84.4% (inactive); in experiment [5] it was 90.6% (inactive); in experiment [6] (setting [9]) it was 91.2%; in experiment [6] (setting [10]), 90.6%. The Her2 level in experiment [2] is 116% (inactive). For the same compound, the differential viability (reversal) in experiment [6] (H69AR cells + 2 uM doxorubicin) was -0.59% (inactive). Moreover, the inhibition in experiment [7] is 4.81% (inactive); in experiment [8] it was 12.9% (inactive).
Turning to `CCNC(=O)Cn1cnc2c1c(=O)n(C)c(=O)n2C`, the viability was 108% in experiment [1]; 108% (inactive) in experiment [3]; 112% (inactive) in experiment [4]; 96.2% (inactive) in experiment [5]; 98.2% in experiment [6] (setting [9]); 96.2% in experiment [6] (setting [10]). Also, in experiment [2], the Her2 level was 108% (inactive). In addition, the differential viability (reversal) in experiment [6] (H69AR cells + 2 uM doxorubicin) was -1.97% (inactive). The inhibition was -4.74% (inactive) in experiment [7] and 5.25% (inactive) in experiment [8].
Turning to `CC1(C)Cc2noc(N)c2C(C)(C)N1OC(=O)c1ccco1`, the viability is 118% in experiment [1]; 118% (inactive) in experiment [3]; 93.1% (inactive) in experiment [4]; 94.5% (inactive) in experiment [5]; 91.7% in experiment [6] (setting [9]); 94.5% in experiment [6] (setting [10]). Also, in experiment [2], the Her2 level is 82.5% (inactive). Further, the differential viability (reversal) in experiment [6] (H69AR cells + 2 uM doxorubicin) was 2.83% (inactive). Further, the inhibition in experiment [7] was -3.55% (inactive); in experiment [8], 3.81% (inactive).
Turning to `Cn1c(SCC(=O)Nc2ccc3c(c2)oc2ccccc23)nnc1-c1ccccc1`, the viability in experiment [1] was 83%; in experiment [3] it was 83% (inactive); in experiment [4], 53.1% (inactive); in experiment [5], 69.4% (inactive); in experiment [6] (setting [9]), 77.1%; in experiment [6] (setting [10]), 69.4%. Moreover, in experiment [2], the Her2 level is 75.5% (inactive). Further, the differential viability (reversal) in experiment [6] (H69AR cells + 2 uM doxorubicin) is -7.74% (inactive). Further, the inhibition in experiment [7] was -5.73% (inactive); in experiment [8], 5.9% (inactive).
As for `CCOC(=O)C1CCN(C(=O)c2ccc(OC)cc2OC)CC1`, the viability is 102% in experiment [1]; 102% (inactive) in experiment [3]; 110% (inactive) in experiment [4]; 106% (inactive) in experiment [5]; 100% in experiment [6] (setting [9]); 106% in experiment [6] (setting [10]). Moreover, the Her2 level in experiment [2] was 112% (inactive). The differential viability (reversal) in experiment [6] (H69AR cells + 2 uM doxorubicin) was 5.9% (inactive). The figures for the inhibition in experiment [7] and in experiment [8] were -6.13% (inactive) and 6.13% (inactive), respectively.
As to `COc1ccc(CCNC(=O)c2ccncc2)cc1OC`, the viability in experiment [1] is 107%; in experiment [3] it was 107% (inactive); in experiment [4], 96.3% (inactive); in experiment [5], 97.5% (inactive); in experiment [6] (setting [9]) it was 85.3%; in experiment [6] (setting [10]), 97.5%. The Her2 level in experiment [2] was 110% (inactive). Moreover, the differential viability (reversal) in experiment [6] (H69AR cells + 2 uM doxorubicin) is 12.2% (inactive). Also, the inhibition in experiment [7] is -6.27% (inactive); in experiment [8], -3.71% (inactive).
Consider `O=C(Cn1cnc2c(cnn2-c2ccc(F)cc2)c1=O)N1CCCc2ccccc21`, for which the viability in experiment [1] is 112%; in experiment [3] it was 112% (inactive); in experiment [4], 85.6% (inactive); in experiment [5], 94.4% (inactive); in experiment [6] (setting [9]), 102%; in experiment [6] (setting [10]), 94.4%. The Her2 level in experiment [2] was 86.5% (inactive). In experiment [6] (H69AR cells + 2 uM doxorubicin), the differential viability (reversal) was -7.36% (inactive). Further, the inhibition in experiment [7] was -4.67% (inactive); in experiment [8], -2.79% (inactive).
For the compound `COc1ccc(-c2nnc(-c3cccs3)o2)cc1OC`, the viability in experiment [1] is 75%; in experiment [3], 75% (inactive); in experiment [4], 92.7% (inactive); in experiment [5], 94.6% (inactive); in experiment [6] (setting [9]) it was 93.5%; in experiment [6] (setting [10]) it was 94.6%. In addition, the Her2 level in experiment [2] was 110% (inactive). The differential viability (reversal) in experiment [6] (H69AR cells + 2 uM doxorubicin) is 1.17% (inactive). The inhibition was -3.78% (inactive) in experiment [7] and -3.93% (inactive) in experiment [8].
